In the library only some 1.4% were active in any assay of this set; here they are far more common.
DDE Tn6 FP inh: inhibitors of Tn6 peptide binding to fibrin DD(E), primary screen, biochemical, fluorescence polarization, human fibrin, Tn6 probe | Fibrinogen beta chain (Homo sapiens), P02675 | Fibrin DD(E) TRITC-Tn6 fluorescence polarization displacement | hit rate 0.21% among 370,000 | inhibition, % at 8.3 µM;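 active = inhibition above a per-campaign cutoff: mean of compounds within control limits plus 3 SD, cut at about 15% in these data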
Target sequence (P02675 whole entry, looked up): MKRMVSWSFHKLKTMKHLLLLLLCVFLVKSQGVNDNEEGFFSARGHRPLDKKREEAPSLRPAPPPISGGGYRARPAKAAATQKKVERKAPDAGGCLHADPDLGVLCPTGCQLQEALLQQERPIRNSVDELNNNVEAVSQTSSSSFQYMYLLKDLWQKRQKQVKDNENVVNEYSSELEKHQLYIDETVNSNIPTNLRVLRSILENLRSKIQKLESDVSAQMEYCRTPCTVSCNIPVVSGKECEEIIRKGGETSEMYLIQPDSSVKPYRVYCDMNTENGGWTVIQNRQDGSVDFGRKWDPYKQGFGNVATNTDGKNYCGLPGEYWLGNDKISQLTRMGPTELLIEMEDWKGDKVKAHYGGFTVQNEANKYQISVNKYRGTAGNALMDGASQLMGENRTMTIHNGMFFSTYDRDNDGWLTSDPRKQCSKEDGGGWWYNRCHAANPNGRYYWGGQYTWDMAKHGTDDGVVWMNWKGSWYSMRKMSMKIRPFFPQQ
CAL PDZ FP-1: untagged CAL PDZ binding inhibitors, primary screen, biochemical, fluorescence polarization, HTS. Golgi-associated PDZ and coiled-coil motif-containing protein (Homo sapiens), Q9HD26. purified CAL PDZ, TMR-peptide fluorescence polarization, 1 h. inhibition, % at 24.9 µM. hit rate 0.92% among 300,000. AID 602252, 2012;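 active = mean inhibition of at least 30% with at least half of replicates also reaching 30%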
Tn7 DDE FP: inhibitors of Tn7 peptide binding to fibrin DD(E), primary screen, biochemical, fluorescence polarization, human fibrin, Tn7 probe | FP displacement of FITC-Tn7 peptide from fibrin DD(E); 0% = median of compound wells per plate | AID 720508, 2013 | inhibition, % at 8.3 µM | hit rate 0.13% among 370,000 | Fibrinogen beta chain (Homo sapiens), P02675;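 active = inhibition above the mean of compounds falling within the control limits plus 3 SD of them, cut at about 14% in these data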
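Test system – human fibrin DD(E) · Times – 10 min preincubation, 3 h with tracer, room temperature · Detection – fluorescence polarization of the labelled Tn7 tracer · Measure – percent inhibition normalized to high-control wells · Benchmarks – high control wells with 10 µM unlabelled Aha-Tn7 peptide (full inhibition) · Repeats – singlicate testing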
CAL PDZ FP-2: CAL PDZ peptide-binding inhibitors, primary screen, biochemical, fluorescence polarization, Cer-tagged CAL PDZ, HTS. Golgi-associated PDZ and coiled-coil motif-containing protein (Homo sapiens), Q9HD26. purified CAL PDZ, TMR-peptide fluorescence polarization, 1 h. inhibition, % at 20 µM. hit rate 0.02% among 330,000;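 active = highest replicate inhibition of at least 40%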
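material = purified tagged CAL PDZ domain construct (CerCALP) | buffer or medium = sodium phosphate/NaCl buffer pH 7.4 with TCEP, IgG, Thesit | reagent = TMR-labelled reporter peptide T*-PRC34 bound in PDZ groove | incubation = 1 h room-temperature incubation prior to read | measured by = fluorescence polarization (mP) | evaluation = percent inhibition from loss of millipolarization | control set = unlabelled peptide and DMSO controls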
Arrestin-AP2 inh: inhibitors of beta-arrestin/AP2 binding, primary screen, biochemical, GPCR trafficking, flow cytometry. beta-arrestin 1 C-terminal peptide binding to AP2 beta2-adaptin appendage (human). FITC-arrestin peptide / GST-AP2 beads; AP2 beta2 appendage carries R879A mutation. inhibition, % at 10 µM. hit rate 0.31% among 340,000;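 active = inhibition above a set limit, near 3 SD of compounds lacking own fluorescence, cut at about 54% in these data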
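Test system: GST-tagged AP2 beta2-adaptin appendage (R879A) on 4 µm glutathione beads; also added: fluorescein-tagged arrestin peptide at 50 nM final; timing: 12 min plus 1 h, RT; signal: flow cytometry, FL1 (488/535 nm); read-out: percent drop in bead-associated FITC signal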
Each line names hits and unclear results; the compound was inactive in the other large screens.

COc1ccc(C2(C)NC(=O)N(CC(=O)c3cc(C)n(C4CC4)c3C)C2=O)cc1OC (stereo not given)	CAL PDZ FP-1 53.6
O=C(Nc1ccccn1)Nc1ccccc1[N+](=O)[O-]	CAL PDZ FP-1 active (no result: CAL PDZ FP-2)
CCNC(=O)COc1ccc(/C=N/NC(=O)c2cccnc2)cc1OC	none (no result: CAL PDZ FP-1)
COC(=O)C1CN(CC(C)C)CCS(=O)(=O)N1Cc1ccc(C(F)(F)F)cc1 (stereo not given)	none (no result: CAL PDZ FP-1, CAL PDZ FP-2, Arrestin-AP2 inh)
COc1ccc(-c2nc(CS(=O)CC(=O)NC(C)CCc3ccccc3)c(C)o2)cc1OC (stereo not given)	CAL PDZ FP-1 45
CC1=CC(C)(C)NC(=S)N1c1ccc(C)cc1	none
COc1ccc(-c2cn3cc([N+](=O)[O-])ccc3n2)cc1OC	CAL PDZ FP-1 60
CCN(CC)CC(=O)NCC1(c2ccccc2)CCOCC1	CAL PDZ FP-1 70
O=C(CN1CCN(C/C=C/c2ccccc2)CC1)NC(=O)NC1CCCCC1	CAL PDZ FP-1 72.2 (no result: CAL PDZ FP-2)
O=C(CCN1CCOCC1)Nc1cc(C(=O)Nc2ccccc2F)ccc1N1CC2CC(C1)c1cccc(=O)n1C2 (stereo not given)	CAL PDZ FP-1 69
O=c1cc2oc3cc(O)c(O)cc3c(-c3ccccc3O)c-2cc1O	CAL PDZ FP-2 46.6 (no result: DDE Tn6 FP inh, Tn7 DDE FP)
CCCCNC(=O)C[C@H]1C[C@@]2(C(=O)OC)C(=C[C@H](C3CCCC3)O[C@@H]2C)N(Cc2ccc(Cl)cc2Cl)C1=O	none (no result: CAL PDZ FP-1, CAL PDZ FP-2, Arrestin-AP2 inh)
Cc1ccc(NC(=O)/C(C#N)=N/Nc2ccc(C(=O)O)cc2)c(C)c1	none
CC(C)(C)N(C(=O)Cn1nnc(-c2ccc(F)cc2)n1)C(C(=O)NC1CCCC1)c1ccncc1 (stereo not given)	CAL PDZ FP-1 36.1
CCCC/C=C1/[C@H](c2ccccc2)N(C)C2=N[C@@H](c3ccccc3)CC(=O)N21	none (no result: CAL PDZ FP-1, CAL PDZ FP-2, Arrestin-AP2 inh)
COC(=O)C[C@@H]1CC[C@H]2[C@H](COc3ccc(NC(=O)Nc4ccc(C#N)cc4)cc3C(=O)N2C)O1	none (no result: CAL PDZ FP-1, CAL PDZ FP-2, Arrestin-AP2 inh)
NS(=O)(=O)c1ccc(CCNC(=O)COC(=O)C2CCC2)cc1	CAL PDZ FP-1 47
Cc1ccc(-c2csc(/C=C3\SC(C)C(=O)N3CC(=O)Nc3ccccc3F)n2)cc1 (stereo not given)	none
Oc1ccc(C=NNC(=S)Nc2ccc(F)cc2)c(O)c1	CAL PDZ FP-1 31.8
COc1ccc(Br)c(C(=O)Nc2ccc(F)cc2)c1	CAL PDZ FP-1 40
CCCN(CC1CC1)C(=O)c1ccc(CNC(=O)c2cccc(Br)c2)cc1	none (no result: CAL PDZ FP-1, CAL PDZ FP-2, Arrestin-AP2 inh)
N/C(=N\OC(=O)c1ccc2c(c1)OCO2)c1ccc(Cl)cc1	none
COc1cc2c(cc1NC(=O)COCC(=O)O)oc1ccccc12	none
Cc1c(-c2nc(-c3ccncc3)no2)cccc1[N+](=O)[O-]	CAL PDZ FP-1 68.9
CCN(CC)C(=O)CC[C@H]1CC[C@]2(CCCN(S(=O)(=O)C3CCCCC3)C2)O1	none (no result: CAL PDZ FP-1, CAL PDZ FP-2, Arrestin-AP2 inh)
COc1ccc(C(=O)C2(C(=O)Nc3cc(C)cc(C)c3)CC(c3ccccn3)=NO2)cc1 (stereo not given)	none (no result: CAL PDZ FP-1, CAL PDZ FP-2, Arrestin-AP2 inh)
Cc1ccc(C(=O)Nc2cccc(C(=O)N/N=C/c3ccc(F)cc3)c2)cc1	CAL PDZ FP-1 75.4
Cc1ccc(Cn2cc(CN3[C@@H](CC(C)C)COc4cc(Br)ccc4S3(=O)=O)nn2)cc1	none (no result: CAL PDZ FP-1, CAL PDZ FP-2, Arrestin-AP2 inh)
COc1ccc(OC)c(-c2c3cc(O)c(=O)cc-3oc3cc(O)c(O)cc23)c1	CAL PDZ FP-1 56.9, CAL PDZ FP-2 87.0 (no result: DDE Tn6 FP inh, Tn7 DDE FP)
CCn1c(SCc2ccc(F)cc2)nnc1C1CCN(S(=O)(=O)c2ccc(OC)cc2)CC1	CAL PDZ FP-1 48.9
CN(/N=C/c1ccccc1Cl)c1ncc(Cl)cc1C(F)(F)F	CAL PDZ FP-1 44
COc1ccc(-c2nn(CCC#N)cc2C=C(C#N)C#N)cc1	CAL PDZ FP-1 62
O=C(CN1CCN(Cc2ccccc2)CC1)NC(=O)NC1CCCCC1	none
COc1ccc(C(=O)OCCCN(C)C2CN(Cc3cn(Cc4ccc([N+](=O)[O-])cc4)nn3)S(=O)(=O)C2)cc1OC (stereo not given)	none (no result: CAL PDZ FP-1, CAL PDZ FP-2, Arrestin-AP2 inh)

High-throughput results from PubChem BioAssay.
